Measured values as given in paper PMC4724694 (Acta Pharmaceutica Sinica. B, 2016).
Where two headings read alike, the source gives them in different places.

Experiments:
5-LOX [1] = target: T1, 5-LOX (Homo sapiens, UniProt P09917); assay: Inhibition of 5-LOX product synthesis; format: cell-based
T1 sequence (P09917 1-674): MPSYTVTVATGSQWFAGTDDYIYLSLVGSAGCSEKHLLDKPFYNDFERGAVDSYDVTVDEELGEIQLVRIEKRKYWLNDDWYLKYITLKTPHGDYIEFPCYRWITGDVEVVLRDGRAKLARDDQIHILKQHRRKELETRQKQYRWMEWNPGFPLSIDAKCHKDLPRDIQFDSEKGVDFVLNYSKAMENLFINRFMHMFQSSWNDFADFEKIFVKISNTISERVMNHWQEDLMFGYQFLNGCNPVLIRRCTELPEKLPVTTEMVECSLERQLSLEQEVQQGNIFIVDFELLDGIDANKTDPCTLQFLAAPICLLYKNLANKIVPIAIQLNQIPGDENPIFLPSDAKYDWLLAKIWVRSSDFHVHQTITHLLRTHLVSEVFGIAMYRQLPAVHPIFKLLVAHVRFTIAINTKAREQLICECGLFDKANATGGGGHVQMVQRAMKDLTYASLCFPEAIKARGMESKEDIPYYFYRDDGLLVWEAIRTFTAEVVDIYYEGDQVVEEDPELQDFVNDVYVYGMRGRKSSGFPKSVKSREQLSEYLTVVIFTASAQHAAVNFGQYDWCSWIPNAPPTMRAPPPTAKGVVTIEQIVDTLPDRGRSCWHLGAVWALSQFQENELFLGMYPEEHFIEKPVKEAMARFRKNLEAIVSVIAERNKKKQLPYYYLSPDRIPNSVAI

5-LOX [2] = target: T2, 5-LOX (Rattus norvegicus, UniProt P12527); assay: Inhibition of 5-LOX product synthesis; format: cell-based; conditions: for IC50: rat peritoneal polymorphonuclear leukocytes; for inhibition at 5 µM: PMNL, read-out: Inhibition at 5 μmol/L (%)
T2 sequence (P12527 1-673): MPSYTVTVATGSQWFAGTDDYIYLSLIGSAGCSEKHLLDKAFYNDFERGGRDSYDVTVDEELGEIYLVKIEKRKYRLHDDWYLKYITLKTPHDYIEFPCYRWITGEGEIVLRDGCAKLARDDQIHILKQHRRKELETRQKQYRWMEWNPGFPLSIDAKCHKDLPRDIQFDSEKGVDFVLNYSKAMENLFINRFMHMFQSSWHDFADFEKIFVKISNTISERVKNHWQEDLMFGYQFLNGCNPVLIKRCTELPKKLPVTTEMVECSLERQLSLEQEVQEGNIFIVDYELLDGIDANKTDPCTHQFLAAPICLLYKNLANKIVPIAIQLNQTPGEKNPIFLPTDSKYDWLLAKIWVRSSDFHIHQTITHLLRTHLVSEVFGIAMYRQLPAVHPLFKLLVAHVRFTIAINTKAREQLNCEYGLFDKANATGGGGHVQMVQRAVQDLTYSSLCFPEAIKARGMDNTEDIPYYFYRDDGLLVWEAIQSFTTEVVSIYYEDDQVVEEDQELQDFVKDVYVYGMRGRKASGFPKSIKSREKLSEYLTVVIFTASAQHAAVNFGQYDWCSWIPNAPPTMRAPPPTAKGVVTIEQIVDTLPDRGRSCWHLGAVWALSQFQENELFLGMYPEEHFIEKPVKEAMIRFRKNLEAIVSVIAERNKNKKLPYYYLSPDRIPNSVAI

5-LOX [3] = target: T1, 5-LOX; assay: Cell-free 5-LOX enzymatic assay; format: biochemical
mouse MCAO model = conditions: in vivo, ip, 50 mg/kg
BV2 cells [4] = assay: LPS-induced nitric oxide; format: cell-based, mouse; conditions: LPS 200 ng/mL, 4e at 10, 50 or 100 μmol/L, 24 h
Method in brief: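 Mouse BV2 microglia grown in DMEM with 10% FBS and penicillin-streptomycin (100 μg/mL) at 37 °C, 5% CO2. Cells trypsinized and seeded at 2×10^4 cells/well; 24 h later, test compound added with or without LPS (200 ng/mL). Supernatants collected after 24 h exposure, mixed with equal volume of Griess reagent, and nitrite read at 570 nm.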

BV2 cells [5] = assay: BV2 cell viability, MTT assay; format: cell-based, mouse; conditions: tested concentrations 10, 50, 100 μmol/L, with or without LPS
HT22 cells = assay: Glutamate-induced oxidative toxicity in HT22 neuronal cells, MTT assay; format: cell-based, mouse; conditions: glutamate 5 mmol/L, 24 h, 4e at 1–100 μmol/L

Work on COc1ccc(-c2cc(C(=O)Nc3cc(C(C)(C)C)c(O)c(C(C)(C)C)c3)nn2-c2ccc(S(N)(=O)=O)cc2)cc1 [4c, N-(3,5-di-tert-butyl-4-hydroxyphenyl)-1-(4-aminosulfonylphenyl)-5-p-meth-oxyphenyl-1H-pyrazole-3-carboxamide] yielded an IC50 (5-LOX [1]) of 4870 nM, an IC50 (5-LOX [2]; IC50 PMNL) of 450 nM and an inhibition at 5 µM (5-LOX [2]) of 74.9%. For the same compound, the IC50 (5-LOX [3]) was 136 ± 15 nM.
Work on CC(C)(C)c1cc(NC(=O)c2cc(-c3ccc4c(c3)OCO4)n(-c3ccc(S(N)(=O)=O)cc3)n2)cc(C(C)(C)C)c1O [4e, N-(3,5-di-tert-butyl-4-hydroxyphenyl)-5-(benzo [1, 3]dioxol-5-yl)-1-(4-amino-sulfonylphenyl)-1H-pyrazole-3-carboxamide] yielded an IC50 (5-LOX [1]) of 1080 nM, an IC50 (5-LOX [2]; IC50 PMNL) of 690 nM and an inhibition at 5 µM (5-LOX [2]) of 90.1%. The IC50 (5-LOX [3]) was 133 ± 14 nM, the “Cortical, striatal and hemispheric infarct volumes” value (mouse MCAO model) was “significantly decreased cortical, striatal and hemispheric infarct volumes” and the “LPS-induced generation of NO” value (BV2 cells [4]) was “remarkably attenuated”. For the same compound, the “Cell viability of BV2 cells (MTT)” value (BV2 cells [5]) was “did not reduce the viabilities of BV2 cells” and the “Glutamate-induced HT22 cell death (MTT)” value (HT22 cells) was “remarkably reduced glutamate-induced HT22 cell death”.
In the case of CC(C)(C)c1cc(NC(=O)c2cc(-c3ccc4ccccc4c3)n(-c3ccc(S(N)(=O)=O)cc3)n2)cc(C(C)(C)C)c1O [4g, N-(3,5-di-tert-butyl-4-hydroxyphenyl)-1-(4-aminosulfonylphenyl)-5-naphth-2-yl-1H-pyrazole-3-carboxamide], the IC50 (5-LOX [1]) is reported as 2110 nM, the IC50 (5-LOX [2]; IC50 PMNL) is reported as 750 nM and the inhibition at 5 µM (5-LOX [2]) is reported as 66.1%. It also gave an IC50 (5-LOX [3]) of 165 ± 17 nM.
Work on CC(C)(C)c1cc(NC(=O)c2cc(C3CCCCC3)n(-c3ccc(S(N)(=O)=O)cc3)n2)cc(C(C)(C)C)c1O [4j, N-(3,5-di-tert-butyl-4-hydroxyphenyl)-1-(4-aminosulfonylphenyl)-5-cyclo-hexyl-1H-pyrazole-3-carboxamide] yielded an IC50 (5-LOX [1]) of 33900 nM, an IC50 (5-LOX [2]; IC50 PMNL) of 1070 nM and an inhibition at 5 µM (5-LOX [2]) of 69.2%.
Work on CC(C)(C)c1cc(NC(=O)c2cc(-c3ccc(Br)s3)n(-c3ccc(S(N)(=O)=O)cc3)n2)cc(C(C)(C)C)c1O [4k, N-(3,5-di-tert-butyl-4-hydroxyphenyl)-1-(4-aminosulfonylphenyl)-5-(5-bromothiophen-2-yl)-1H-pyrazole-3-carboxamide] yielded an IC50 (5-LOX [1]) of 5830 nM, an IC50 (5-LOX [2]; IC50 PMNL) of 900 nM and an inhibition at 5 µM (5-LOX [2]) of 74.5%. For the same compound, the IC50 (5-LOX [3]) was 159 ± 16 nM.
CC(C)(C)c1cc(NC(=O)c2cc(-c3ccc4c(c3)OCO4)n(-c3ccc(S(C)(=O)=O)cc3)n2)cc(C(C)(C)C)c1O [5e, N-(3,5-di-tert-butyl-4-hydroxyphenyl)-5-(benzo [1, 3]dioxol-5-yl)-1-(4-methylsulfonylphenyl)-1H-pyrazole-3-carboxamide] showed an IC50 (5-LOX [1]) of 940 nM, an IC50 (5-LOX [2]; IC50 PMNL) of 640 nM and an inhibition at 5 µM (5-LOX [2]) of 79.3%. It also gave an IC50 (5-LOX [3]) of 169 ± 16 nM.
Compound CC(C)(C)c1cc(NC(=O)c2cc(-c3ccc4c(c3)OCCO4)n(-c3ccc(S(C)(=O)=O)cc3)n2)cc(C(C)(C)C)c1O [5f, N-(3,5-di-tert-butyl-4-hydroxyphenyl)-5-(2,3-dihydrobenzo [1, 4]dioxin-7-yl)-1-(4-methylsulfonylphenyl)-1H-pyrazole-3-carboxamide] has an IC50 (5-LOX [1]) of 4650 nM, an IC50 (5-LOX [2]; IC50 PMNL) of 810 nM and an inhibition at 5 µM (5-LOX [2]) of 70.3%. The IC50 (5-LOX [3]) was 273 ± 21 nM.
CC(C)(C)c1cc(NC(=O)c2cc(-c3ccc(C(F)(F)F)cc3)n(-c3ccc(S(C)(=O)=O)cc3)n2)cc(C(C)(C)C)c1O [5i, N-(3,5-di-tert-butyl-4-hydroxyphenyl)-1-(4-methylsulfonylphenyl)-5-p-tri-fluoromethylphenyl-1H-pyrazole-3-carboxamide] was tested, and the IC50 (5-LOX [1]; read-out: IC50 HWB, human whole blood) was 1130 nM, the “Inhibition at 5 μmol/L (%)” value (5-LOX [2]; rat PMNLs, 5 μmol/L, mean of three determinations) was 69.6% and the IC50 (5-LOX [2]; read-out: IC50 PMNL) was 800 nM. It also gave an IC50 (5-LOX [3]; read-out: IC50 Enzymatic assay, cell-free, human 5-LOX, triplicate) of 127 ± 29 nM.
In the case of CC(C)(C)c1cc(NC(=O)c2cc(-c3ccccc3)n(-c3ccc(F)cc3)n2)cc(C(C)(C)C)c1O [6a, N-(3,5-di-tert-butyl-4-hydroxyphenyl)-1-(4-fluorophenyl)-5-phenyl-1H-pyrazole-3-carboxamide], the inhibition at 5 µM (5-LOX [2]) is reported as 56.8%.
Work on Cc1ccc(-c2cc(C(=O)Nc3cc(C(C)(C)C)c(O)c(C(C)(C)C)c3)nn2-c2ccc(F)cc2)cc1 [6b, N-(3,5-di-tert-butyl-4-hydroxyphenyl)-1-(4-fluorophenyl)-5-p-tolyl-1H-pyrazole-3-carboxamide] yielded an IC50 (5-LOX [1]) of 10200 nM, an IC50 (5-LOX [2]; IC50 PMNL) of 820 nM and an inhibition at 5 µM (5-LOX [2]) of 83.7%. For the same compound, the IC50 (5-LOX [3]) was 327 ± 22 nM.
